Drawing on ChEMBL document CHEMBL1649518, “Safety and outcomes of open-label deferasirox iron chelation therapy for mucormycosis” (Antimicrob Agents Chemother, 2009), this text covers Activity for 1 molecule.

Common to all, as to assay type: organism-based
Holding throughout (parameters): route oral
What all share (settings): in vivo, 336 h

Series [1] concerns Homo sapiens. Description: Toxicity in patient with mucormycosis assessed as creatinine level at 5 to 20 mg/kg/day, po for 14 days (reference value: 1.6 mg/dl). The procedure, abridged:
(§1)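 Open-label deferasirox given to patients with mucormycosis. One patient with coexisting hepatic disease received 5 mg/kg of body weight/day for 20 days. Laboratory values were reported as medians (interquartile range) at diagnosis, at start of deferasirox, at end of deferasirox, and at a final time point.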

Series [2] concerns Homo sapiens. Description: Toxicity in patient with mucormycosis assessed as alanine transaminase level at 5 to 20 mg/kg/day, po for 14 days (reference value: 21 U/l). Put shortly:
as §1

Series [3] has as its system Homo sapiens. Briefly: Toxicity in patient with mucormycosis assessed as blood urea nitrogen level at 5 to 20 mg/kg/day, po for 14 days (reference value: 34 mg/dl). The procedure, abridged: as §1
Series [4] has as its system Homo sapiens. Briefly: Toxicity in patient with mucormycosis assessed as absolute neutrophil count at 5 to 20 mg/kg/day, po for 14 days (reference value: 5.2/uL). The procedure, abridged: as §1
Series [5] deals with Homo sapiens. Briefly: Toxicity in patient with mucormycosis assessed as WBC count at 5 to 20 mg/kg/day, po for 14 days (reference value: 8.1/uL). The procedure, abridged:
as §1

The test system of series [6] is Homo sapiens. Description: Toxicity in patient with mucormycosis assessed as hemoglobin level at 5 to 20 mg/kg/day, po for 14 days (reference value: 9 mg/dl). The procedure, abridged:
as §1

In series [7] the test system is Homo sapiens. Briefly: Toxicity in patient with mucormycosis assessed as platelet count at 5 to 20 mg/kg/day, po for 14 days (reference value: 217/uL). The procedure, abridged:
as §1

Series [8] deals with Homo sapiens. Description: Toxicity in patient with mucormycosis assessed as glucose level at 5 to 20 mg/kg/day, po for 14 days (reference value: 131 mg/dl). The procedure, abridged:
as §1

The subject of series [9] is Homo sapiens. Briefly: Toxicity in patient with mucormycosis assessed as alkaline phosphatase level at 5 to 20 mg/kg/day, po for 14 days (reference value: 126 U/l). Put shortly:
as §1

In series [10] the test system is Homo sapiens. Description: Toxicity in patient with mucormycosis assessed as total bilirubin level at 5 to 20 mg/kg/day, po for 14 days (reference value: 0.8 mg/dl). The procedure, abridged: as §1
For series [11], the system named is Homo sapiens. Briefly: Toxicity in patient with mucormycosis assessed as aspartate transaminase level at 5 to 20 mg/kg/day, po for 14 days (reference value: 27 U/l). Put shortly:
as §1

For the molecule `O=C(O)c1ccc(-n2nc(-c3ccccc3O)nc2-c2ccccc2O)cc1` [DEFERASIROX], the Activity in series [1] was 1.9 mg/dL; in [2] it was 49 U/L; in series [3], 43 mg/dL; in series [4] it was 5.4 10^3 cells/µL; in series [5], 10.8 10^3 cells/µL; in [6], 9 g/dL. In addition, the Activity in series [7] was 199 10^3 cells/µL; in [8], 104 mg/dL; in [9] it was 314 U/L; in series [10] it was 0.6 mg/dL; in [11] it was 28 U/L.
